# Test results as given in ChEMBL document CHEMBL1128256, “Synthesis, biological evaluation, and structure analysis of a series of new 1,5-anhydrohexitol nucleosides” (J Med Chem, 1995).
# Legend:
# E6SM [1] = assay: Tested for the minimum inhibitory concentration required to reduce herpes simplex virus type 2 (HSV-2) strain 196 induced cytopathogenicity by 50%.; type: functional; settings: Homo sapiens
# How it was run: (§1)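 Inhibition of virus-induced cytopathogenicity in human embryonic skin-muscle (E6SM) fibroblasts seeded in 96-well trays. Viruses were HSV-1 (KOS, F, McIntyre), TK- HSV-1 B2006, TK-/TK+ HSV-1 clinical isolate VMW-1837 and HSV-2 (G, 196, Lyons). […] MCC is the lowest concentration giving microscopically detectable alteration of normal cell morphology; highest concentration tested was 400 µg/mL.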
# E6SM [2] = assay: Tested for the minimum inhibitory concentration required to reduce vaccinia virus(VV) induced cytopathogenicity by 50%.; type: functional; settings: Homo sapiens
# HEL [3] = assay: Tested for the inhibitory concentration required to reduce cytomegalovirus (CMV) strain AD-169 plaque formation by 50%.; type: functional, cell-based; settings: Homo sapiens
# How it was run: (§2)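 Virus plaque formation assay in human embryonic lung (HEL) cells seeded in 96-well trays. Targets were TK+ VZV (Oka, YS), TK- VZV (07/1, YS/R) and CMV (AD169, Davis). Value is the concentration that reduces plaque number by 50%. Cytotoxicity in HEL cells was taken as the concentration that reduces cell growth by 50%.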
# HEL [4] = assay: Tested for the inhibitory concentration required to reduce TK+ Varicella-Zoster virus (TK+ VZV) strain YS plaque formation by 50%; type: functional, cell-based; settings: Homo sapiens
# E6SM [5] = assay: Tested for the minimum inhibitory concentration required to reduce herpes simplex virus type 2 (HSV-2) strain G induced cytopathogenicity by 50%.; type: functional; settings: Homo sapiens; how it was run: as §1
# E6SM [6] = assay: Tested for the minimum inhibitory concentration required to reduce herpes simplex virus type 1 (HSV-1) strain KOS induced cytopathogenicity by 50%.; type: functional; settings: Homo sapiens; how it was run: as §1
# E6SM [7] = assay: Tested for the minimum inhibitory concentration required to reduce vesicular stomatitis virus(VSV) induced cytopathogenicity by 50%; type: functional; settings: Homo sapiens
# E6SM [8] = assay: Tested for the minimum cytotoxic concentration required to cause a microscopically detectable alteration of normal cell morphology in human embryonic skin muscle (E6SM) fibroblast cell cultures.; type: functional; how it was run: as §1
# HEL [9] = assay: Tested for the inhibitory concentration required to reduce thymidine kinase deficient Varicella-Zoster virus (TK- VZV) strain YS/R plaque formation by 50%.; type: functional, cell-based; settings: Homo sapiens
# E6SM [10] = assay: Tested for the minimum inhibitory concentration required to reduce herpes simplex virus type 1 (HSV-1) strain McIntyre induced cytopathogenicity by 50%.; type: functional; settings: Homo sapiens; how it was run: as §1
# E6SM [11] = assay: Tested for the minimum inhibitory concentration required to reduce thymidine kinase deficient herpes simplex virus type 1 (TK- HSV-1) strain B2006 induced cytopathogenicity by 50%.; type: functional; settings: Homo sapiens; how it was run: as §1
# E6SM [12] = assay: Tested for the minimum inhibitory concentration required to reduce herpes simplex virus type 2 (HSV-2) strain Lyons induced cytopathogenicity by 50%.; type: functional; settings: Homo sapiens; how it was run: as §1
# E6SM [13] = assay: Tested for the minimum inhibitory concentration required to reduce herpes simplex virus type 1 (HSV-1) strain F induced cytopathogenicity by 50%.; type: functional; settings: Homo sapiens; how it was run: as §1
# E6SM [14] = assay: Tested for the minimum inhibitory concentration required to reduce herpes simplex virus type 1 (TK- / TK+ HSV-1) strain VMW-1837 induced cytopathogenicity by 50%.; type: functional; settings: Homo sapiens; how it was run: as §1
# HEL [15] = assay: Tested for the cytotoxic concentration, required to reduce cell growth by 50% in human embryonic lung (HEL) cells.; type: functional; how it was run: as §2
# HEL [16] = assay: Tested for the inhibitory concentration required to reduce TK+ Varicella-Zoster virus (TK+ VZV) strain OKA plaque formation by 50%.; type: functional, cell-based; settings: Homo sapiens
# HEL [17] = assay: Tested for the inhibitory concentration required to reduce cytomegalovirus (CMV) strain Davis plaque formation by 50%.; type: functional, cell-based; settings: Homo sapiens; how it was run: as §2
# E6SM [18] = assay: Tested for the minimum inhibitory concentration required to reduce thymidine kinase deficient herpes simplex virus type 1 (TK- / TK+ HSV-1) strain VMW-1837 induced cytopathogenicity by 50%.; type: functional; settings: Homo sapiens; how it was run: as §1
# HEL [19] = assay: Tested for the inhibitory concentration required to reduce thymidine kinase plus Varicella-Zoster virus (TKplus VZV) strain OKA plaque formation by 50%.; type: functional, cell-based; settings: Homo sapiens; how it was run: as §2
# HEL [20] = assay: Tested for the inhibitory concentration required to reduce thymidine kinase deficient Varicella-Zoster virus (TK- VZV) strain 07/1 plaque formation by 50%.; type: functional, cell-based; settings: Homo sapiens
# Mus musculus = species on record: Mus musculus; assay: Inhibition constant assumed to reflect the affinity for the transport site in mouse erythrocytes; type: functional
# How it was run: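 Thymidine influx competition in erythrocytes from male B6D2F1 mice, 10% hematocrit in buffered saline, room temperature. [methyl-3H]thymidine at 0.1, 0.2, 0.5 and 1 mM, alone or with inhibitor at 0.053–1.05 mM. Influx stopped after 3 s with NBMPR. Pellets extracted in 5% perchloric acid and counted by scintillation. Zero-time trapping subtracted. Duplicate samples. Ki from Dixon plot.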
SMILES,MIC (E6SM [1]) [µg/mL],MIC (E6SM [2]) [µg/mL],IC50 (HEL [3]) [µg/mL],IC50 (HEL [4]) [µg/mL],MIC (E6SM [5]) [µg/mL],MIC (E6SM [6]) [µg/mL],MIC (E6SM [7]) [µg/mL],MCC (E6SM [8]) [µg/mL],IC50 (HEL [9]) [µg/mL],MIC (E6SM [10]) [µg/mL],MIC (E6SM [11]) [µg/mL],MIC (E6SM [12]) [µg/mL],MIC (E6SM [13]) [µg/mL],MIC (E6SM [14]) [µg/mL],CC50 (HEL [15]) [µg/mL],IC50 (HEL [16]) [µg/mL],IC50 (HEL [17]) [µg/mL],IC50 (HEL [20]) [µg/mL],further results
Nc1nc(=O)n(C2COC(CO)C(O)C2)cc1I (stereo not drawn),20,150,> 40,> 40,7,2,> 400,> 400,7.6,2,300,20,0.7,70,> 50,> 40,> 40,,
Nc1nc(=O)n(C2COC(CO)C(O)C2)cc1F (stereo not drawn),,0.2,0.9,3.5,2,0.2,> 200,> 400,7,,0.07,,,,2,,0.5,5,MIC (E6SM [18]): 2 µg/mL; IC50 (HEL [19]): 2.9 µg/mL
O=c1[nH]c(=O)n(C2COC(CO)C(O)C2)cc1/C=C/Br (stereo not drawn),70,,> 10,1.4,150,0.4,,> 400,40,0.4,> 100,70,2,70,50,1.4,23,20,
Nc1nc(=O)n(C2COC(CO)C(O)C2)cc1Cl (stereo not drawn),300,,> 40,> 40,300,300,,> 400,> 40,300,> 400,300,150,300,> 50,40,> 40,> 40,
Nc1ncnc2c1ncn2C[C@@H](CO)OCP(=O)(O)O,0.07,0.7,,,0.02,0.2,> 400,> 400,,2,1,0.1,0.2,1,,,,,
CCc1cn(C2COC(CO)C(O)C2)c(=O)[nH]c1=O (stereo not drawn),,200,> 50,> 50,0.4,0.02,,> 400,> 50,,> 400,,,0.4,> 50,> 50,> 50,> 50,
Nc1nc(N)c2ncn(C3COC(CO)C(O)C3)c2n1 (stereo not drawn),,7,2,2,0.7,0.2,> 200,> 400,5,,7,,,0.7,25,1.2,0.8,2.4,
O=c1[nH]c(=O)n(C2COC(CO)C(O)C2)cc1I (stereo not drawn),0.7,200,> 40,> 100,0.4,0.02,,> 400,> 100,0.04,> 400,0.4,0.01,,> 50,> 100,> 40,> 100,MIC (E6SM [18]): 4 µg/mL
Nc1nc2c(ncn2COCCO)c(=O)[nH]1 [ACYCLOVIR],,,20,,,,,,,,,,,,> 200,,,,
O=c1ccn([C@H]2C[C@H](O)[C@@H](CO)O2)c(=O)[nH]1 [DEOXYURIDINE],,,,,,,,,,,,,,,,,,,Ki (Mus musculus): 110 µM
Nc1nc2c(ncn2COC(CO)CO)c(=O)[nH]1 [GANCICLOVIR],,,2.9,0.072,,,,,0.9,,,,,,> 200,0.02,6.2,0.1,
